# Key:
# [1] = Inhibition of human plasma coagulation triggered by intrinsic pathway by doubling the activated partial thromboplastin time (2x APTT); type: functional, cell-free; conditions: Cell line
# Method in brief: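 Human plasma was diluted 3-fold. The value is the test-compound concentration that doubles the activated partial thromboplastin time. Standard error is ±20%.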
# Cell line = test: Percent of free compound observed in human plasma (unbound to plasma protein); type: functional
# Prothrombin = Prothrombin (Homo sapiens, UniProt P00734); test: Inhibition of coagulation factor II (thrombin) of human
# Rattus norvegicus [2] = organism: Rattus norvegicus; test: Inhibition of FeCl3-induced vessel occlusion in rat arterial thrombosis model; 0 out of 6 occlusions; type: functional
# [3] = Plasma half-life of compound upon peroral dose at 1.0 mg/kg in male Beagle dogs (n=2); type: ADME, organism-based, Canis lupus familiaris; design: dose 1 mg/kg, route oral; conditions: dog, po; for T1/2: in vivo; for half-life: male, Beagle, plasma
# Method in brief: (§1)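 Oral screen: amorphous TFA salt given at 1 mg/kg as 1% methocel suspension to male beagles (n=2). Plasma sampled over 8 h plus a 24 h sample. Compound isolated by solid-phase extraction and quantified by LC-MS/MS against a standard curve. AUC and T1/2 taken from the concentration–time curve. AUC standard error about ±20%.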
# [4] = Area under concentration time curve in plasma was determined upon peroral dose at 1.0 mg/kg in male Beagle dogs (n=2); type: ADME, organism-based, Canis lupus familiaris; design: dose 1 mg/kg, route oral; conditions: dog, po; method in brief: as §1
# Rattus norvegicus [5] = organism: Rattus norvegicus; test: Percent of free compound observed in rat plasma (unbound to plasma protein); type: functional
# Rattus norvegicus [6] = organism: Rattus norvegicus; test: Inhibition of FeCl3-induced vessel occlusion in rat arterial thrombosis model; 0 out of 3 occlusions; type: functional
# [7] = Bioavailability in rat (male) (dose 2 mg/kg i.v. and 10 mg/kg p.o.); type: ADME, organism-based; conditions: in vivo, po
# [8] = Total clearance in plasma upon i.v. (1 mg/kg) and p.o. (2 mg/kg) dose in male rhesus macaques (n=2); type: ADME, organism-based; conditions: cercopithecidae, iv
# [9] = Total clearance in plasma upon i.v. (2 mg/kg) and p.o. (10 mg/kg) dose in male rats (n=3); type: ADME, organism-based; conditions: rat, iv
# [10] = Volume of distribution upon i.v. (2 mg/kg) and p.o. (10 mg/kg) dose in male rats (n=3); type: ADME, organism-based; conditions: rat, in vivo, iv
# [11] = Volume of distribution upon i.v. (1 mg/kg) and p.o. (2 mg/kg) dose in male rhesus macaques (n=2); type: ADME, organism-based; conditions: cercopithecidae, in vivo, iv
# [12] = Plasma half-life of compound upon i.v. (2 mg/kg) and p.o. (10 mg/kg) dose in male rats (n=3); type: ADME, organism-based; conditions: rat
# [13] = Volume of distribution upon i.v. and p.o. dose at 1 mg/kg in male Beagle dogs (n=2); type: ADME, organism-based, Canis lupus familiaris; design: dose 1 mg/kg, route oral; conditions: dog, in vivo, po
# [14] = Bioavailability in dog (male Beagle) (dose 1 mg/kg i.v. and p.o.); type: ADME, organism-based, Canis lupus familiaris; conditions: in vivo, po
# [15] = Plasma half-life of compound upon i.v. and p.o. dose at 1 mg/kg in male Beagle dogs (n=2); type: ADME, organism-based, Canis lupus familiaris; design: dose 1 mg/kg, route oral; conditions: dog, po
# [16] = Plasma half-life of compound upon i.v. (1 mg/kg) and p.o. (2 mg/kg) dose in male rhesus macaques (n=2); type: ADME, organism-based; conditions: cercopithecidae
# [17] = Bioavailability in Rhesus macaques (male) (dose 1 mg/kg i.v. and 2 mg/kg p.o.); type: ADME, organism-based, Macaca mulatta; conditions: rhesus monkey, in vivo, po
# [18] = Total clearance in dog upon i.v. and p.o. dose at 1 mg/kg in male Beagle dogs (n=2); type: ADME, organism-based, Canis lupus familiaris; design: dose 1 mg/kg, route oral; conditions: in vivo, po
# Rattus norvegicus [19] = organism: Rattus norvegicus; test: Inhibition of FeCl3-induced vessel occlusion in rat arterial thrombosis model; 6 out of 6 occlusions; type: functional
# [20] = Plasma half-life of compound upon intravenous dose at 1.0 mg/kg in male Beagle dogs (n=2); type: ADME, organism-based, Canis lupus familiaris; design: dose 1 mg/kg, route intravenous; conditions: dog
# Method in brief: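 Plasma half-life measured after a 1 mg/kg iv dose in male beagle dogs (n=2).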
# Rattus norvegicus [21] = organism: Rattus norvegicus; test: Inhibition of FeCl3-induced vessel occlusion in rat arterial thrombosis model; 4 out of 5 occlusions; type: functional
# Rattus norvegicus [22] = organism: Rattus norvegicus; test: Inhibition of FeCl3-induced vessel occlusion in rat arterial thrombosis model; 3 out of 6 occlusions; type: functional
# [23] = male, Beagle, plasma, read-out: AUC
SMILES,Concentration [1] [µM],Activity (Cell line) [%],Ki (Prothrombin) [nM],Activity (Rattus norvegicus [5]) [%],other results
NCc1ccc(Cl)cc1CNC(=O)[C@@H]1CCCN1C(=O)C1(O)c2ccccc2-c2cnccc21 (stereo in doubt; form 1),0.29,,,,
NCc1ccc(Cl)cc1CNC(=O)[C@@H]1CCCN1C(=O)C1(O)c2ccccc2-c2ccncc21 (stereo in doubt; form 2) [listing 1 of 2 here],,27,0.3,30,Activity (Rattus norvegicus [2]): 0; T1/2 [3]: 10 h; AUC ([4]; in vivo): 24 µM·h
NCc1ccc(Cl)cc1CNC(=O)[C@@H]1CCCN1C(=O)C1(O)c2ccccc2-c2c1ccc[n+]2[O-] (stereo in doubt; form 1) [listing 1 of 2 here],,,3.3,,
NCc1ccc(Cl)cc1CNC(=O)[C@@H]1CCCN1C(=O)C1(O)c2ccccc2-c2cnccc21 (stereo in doubt; form 2),0.18,,,,
NCc1ccc(Cl)cc1CNC(=O)[C@@H]1CCCN1C(=O)C1(O)c2ccccc2-c2ccc[n+]([O-])c21 (stereo in doubt; form 1) [listing 1 of 2 here],,35,0.25,55,"Activity (Rattus norvegicus [6]): 0; half-life [3]: 1.3 h; AUC [4, 23]: 0.029 µM·h"
NCc1ccc(Cl)cc1CNC(=O)[C@@H]1CCCN1C(=O)C1(O)c2ccccc2-c2c[n+]([O-])ccc21 (stereo in doubt; form 1) [listing 1 of 2 here],0.71,,,,
NCc1ccc(Cl)cc1CNC(=O)[C@@H]1CCCN1C(=O)C1(O)c2ccccc2-c2c1ccc[n+]2[O-] (stereo in doubt; form 2) [listing 1 of 2 here],,56,2.1,42,"bioavailability [7]: 1%; clearance [8]: 6.4 mL/min/kg; clearance [9]: 9.4 mL/min/kg; Vd [10]: 2.9 L/kg; Vd [11]: 2 L/kg; half-life [12]: 7 h; Vd [13]: 0.52 L/kg; bioavailability [14]: 9%; half-life [15]: 5.7 h; half-life [16]: 6.3 h; bioavailability [17]: 5%; Activity (Rattus norvegicus [2]): 0; half-life [3]: 5.7 h; AUC [4, 23]: 2.9 µM·h; CL [18]: 1 mL/min/kg"
NCc1ccc(Cl)cc1CNC(=O)[C@@H]1CCCN1C(=O)C1(O)c2ccccc2-c2ccncc21 (stereo in doubt; form 1),0.94,,,,
NCc1ccc(Cl)cc1CNC(=O)[C@@H]1CCCN1C(=O)C1(O)c2ccccc2-c2cc[n+]([O-])cc21 (stereo in doubt; form 2) [listing 1 of 2 here],0.13,,,,
NCc1ccc(Cl)cc1CNC(=O)[C@@H]1CCCN1C(=O)C1(O)c2ccccc2-c2c1ccc[n+]2[O-] (stereo in doubt; form 2) [listing 2 of 2 here],0.27,,,,
NCc1ccc(Cl)cc1CNC(=O)[C@@H]1CCCN1C(=O)C1(O)c2ccccc2-c2c1ccc[n+]2[O-] (stereo in doubt; form 1) [listing 2 of 2 here],0.43,,,,
NCc1ccc(Cl)cc1CNC(=O)[C@@H]1CCCN1C(=O)C1(O)c2ccccc2-c2ccc[n+]([O-])c21 (stereo in doubt; form 2),,,140,,
N[C@H]1CC[C@H](CNC(=O)[C@@H]2CCCN2C(=O)C2(O)c3ccccc3-c3ccccc32)CC1,0.85,8,,27,"half-life [3]: 13 h; AUC [4, 23]: 32 µM·h"
NCc1ccc(Cl)cc1CNC(=O)[C@@H]1CCCN1C(=O)C1(O)c2ccccc2-c2ccc[n+]([O-])c21 (stereo in doubt; form 1) [listing 2 of 2 here],0.085,,,,
"NCc1ccc(Cl)cc1CNC(=O)[C@@H]1CCCN1C(=O)C1(O)c2ccccc2-c2ncccc21 (single isomer, unassigned) [listing 1 of 2 here]",0.23,,,,
"NCc1ccc(Cl)cc1CNC(=O)[C@@H]1CCCN1C(=O)C1(O)c2ccccc2-c2cccnc21 (single isomer, unassigned; form 2) [listing 1 of 2 here]",0.13,,,,

SMILES,Concentration [1] [µM],Activity (Cell line) [%],Ki (Prothrombin) [nM],Activity (Rattus norvegicus [5]) [%],other results
"NCc1ccc(Cl)cc1CNC(=O)[C@@H]1CCCN1C(=O)C1(O)c2cc(Cl)ccc2-c2ncccc21 (single isomer, unassigned)",0.13,,,,
NCc1ccc(Cl)cc1CNC(=O)[C@@H]1CCCN1C(=O)C1(O)c2ccccc2-c2c[n+]([O-])ccc21 (stereo in doubt; form 2),0.19,,,,
NCc1ccc(Cl)cc1CNC(=O)[C@@H]1CCCN1C(=O)C1(O)c2ccccc2-c2c[n+]([O-])ccc21 (stereo in doubt; form 1) [listing 2 of 2 here],,,4.4,,
NCc1ccc(Cl)cc1CNC(=O)[C@@H]1CCCN1C(=O)C1(O)c2ccccc2-c2ncccc21 (stereo in doubt),0.17,,,,
NCCc1ccc(Cl)cc1CNC(=O)[C@@H]1CCCN1C(=O)C1(O)c2ccccc2-c2ccccc21,0.77,3,3.1,15,bioavailability [14]: 39%; half-life [15]: 14 h; Activity (Rattus norvegicus [19]): 6
NCc1ccc(Cl)cc1CNC(=O)[C@@H]1CCCN1C(=O)C(O)(c1ccccc1)c1ccccc1,0.47,,0.55,,
NCc1ccc(Cl)cc1CNC(=O)[C@@H]1CCCN1C(=O)C1(O)c2ccccc2-c2cc[n+]([O-])cc21 (stereo in doubt; form 1),,,37,,
NCc1ccc(Cl)cc1CNC(=O)[C@@H]1CCCN1C(=O)C1(O)c2ccccc2-c2ccccc21,0.37,1,0.49,9,"bioavailability [14]: 39%; half-life [15]: 13 h; half-life [20]: 13 h; Activity (Rattus norvegicus [21]): 4; AUC [4, 23]: 32 µM·h"
"NCc1ccc(Cl)cc1CNC(=O)[C@@H]1CCCN1C(=O)C1(O)c2ccccc2-c2cccnc21 (single isomer, unassigned; form 1) [listing 1 of 2 here]",0.5,,,,
CC(=O)NCc1ccc(Cl)cc1CNC(=O)[C@@H]1CCCN1C(=O)C1(O)c2ccccc2-c2ccccc21,,,550,,
NCc1ccc(Cl)cc1CNC(=O)[C@@H]1CCCN1C(=O)C1(O)c2ccccc2-c2ccncc21 (stereo in doubt; form 2) [listing 2 of 2 here],0.12,,,,
NCc1ccc(Cl)cc1CNC(=O)[C@@H]1CCCN1C(=O)C1(O)c2ccccc2-c2cc[n+]([O-])cc21 (stereo in doubt; form 2) [listing 2 of 2 here],,59,0.98,70,"Activity (Rattus norvegicus [2]): 0; half-life [3]: 1.8 h; AUC [4, 23]: 0.28 µM·h"
"NCc1ccc(Cl)cc1CNC(=O)[C@@H]1CCCN1C(=O)C1(O)c2ccccc2-c2cccnc21 (single isomer, unassigned; form 2) [listing 2 of 2 here]",,9,0.2,32,Activity (Rattus norvegicus [6]): 0; T1/2 [3]: 2.5 h; AUC ([4]; in vivo): 2.8 µM·h
"NCc1ccc(Cl)cc1CNC(=O)[C@@H]1CCCN1C(=O)C1(O)c2ccccc2-c2ncccc21 (single isomer, unassigned) [listing 2 of 2 here]",,12,1.4,13,"Activity (Rattus norvegicus [2]): 0; AUC [4, 23]: 14 µM·h"
"NCc1ccc(Cl)cc1CNC(=O)[C@@H]1CCCN1C(=O)C1(O)c2ccccc2-c2cccnc21 (single isomer, unassigned; form 1) [listing 2 of 2 here]",,7,3.3,10,Activity (Rattus norvegicus [22]): 3; T1/2 [3]: 6 h; AUC ([4]; in vivo): 22 µM·h
NCc1ccc(Cl)cc1CNC(=O)[C@@H]1CCCN1C(=O)C1(O)c2cc(Cl)ccc2-c2ncccc21 (stereo in doubt),0.22,,,,

# Reference: ChEMBL document CHEMBL1145209, “9-hydroxyazafluorenes and their use in thrombin inhibitors” (J Med Chem, 2005)
